Experimental data gathered from unrelated publications.
Each line is one published result; the experiments were not run side by side.
Target: Aurora kinase C (AURKC, Homo sapiens, UniProt Q9UQB9)

Compound | assay | setting | measurement | result
O=C(Nc1cnn(-c2csc(C(=O)NC3COC3)c2)c1)Nc1c(F)cccc1Cl | enzyme activity, inhibitor | 5 µM | remaining activity | 58.5%
Cc1cnc(NC2CCOCC2)nc1-n1cnc(C(=O)NC(CN)c2cc(F)cc(Cl)c2)c1 (centres unmarked) | enzyme activity, inhibitor, radiometric | 1 µM | remaining activity | 67%
CN1CC(Oc2cnc(C#N)cc2-c2ccn3nc(NC(=O)C4CC4)cc3c2)C1 | enzyme activity, inhibitor | 1 µM | inhibition | 3%
COc1cc2ncnc(Nc3ccc(Oc4ccccc4)c(C)c3C)c2cc1OC | enzyme activity, inhibitor | 1 µM | inhibition | 5%
Cc1cc(NC(=O)c2cccc3cc(-c4cccc5[nH]nc(N)c45)ccc23)ccc1F | enzyme activity, inhibitor | 0.1 µM | activity vs control | 83%
O=C(NS(=O)(=O)c1ccc(NCC2CCOCC2)c([N+](=O)[O-])c1)c1ccc(N2CCN(Cc3ccc(C(F)(F)F)cc3-c3ccc(Cl)cc3)CC2)cc1Oc1cnc2[nH]ccc2c1 | cell-free assay, competition with immobilised ligand | 1 µM | remaining binding | 97%
O=C1Nc2ccc(Cl)cc2C1=Cc1cc(Cl)c(O)c(Cl)c1 | cell-free assay | 0.5 µM | remaining signal | 78.6%
Cc1ccc(C(=O)NCc2ccsc2)cc1C#Cc1cn(C(C)C)c2ncnc(N)c12 | enzyme activity, inhibitor | 1 µM | activity vs control | 81%
CC1=C(C#N)[C@@H](c2ccc3[nH]nc(C)c3c2)C(C#N)=C(c2ccc(Cl)cc2)N1 | cell-free assay, competition with immobilised ligand | 1 µM | remaining binding | 100%
CNc1cccc2cc(C(=O)Nc3ccc(C(=O)O)cc3)c(=O)[nH]c12 | enzyme activity, inhibitor | 10 µM | inhibition | -7.3%
CCN(CC)CCNC(=O)c1c(C)[nH]c(/C=C2\C(=O)Nc3ccc(Cl)cc32)c1C | enzyme activity, inhibitor | 0.5 µM | remaining activity | 74.7%
CC(C)(C)c1nc2c(s1)c1nc(N)ncc1c1ccc(NS(=O)(=O)c3c(F)cccc3F)c(F)c12 | enzyme activity, inhibitor, radiometric | 1 µM | remaining activity | 104%
CCC(=O)N[C@H]1CC[C@@H](C(=O)N(C)c2ccc(-c3nc4ccccc4o3)cc2)C1 | cell-free assay, competition with immobilised ligand | 1 µM | remaining binding | 100%
O=C1NC(=O)c2cc(Nc3ccc(F)cc3)c(Nc3ccc(F)cc3)cc21 | cell-free assay | 0.5 µM | remaining signal | 90.8%
O=C(NCc1ncc(C(F)(F)F)cc1Cl)c1ccc2c(c1)C1(CCS(=O)(=O)CC1)[C@@H](C1CC1)N2S(=O)(=O)c1ccc(F)cc1 | cell-free assay, competition with immobilised ligand | 1 µM | remaining binding | 80%
CCN(CC)c1ccc(C2=NNC(=O)CC2C)cc1[N+](=O)[O-] (centres unmarked) | enzyme activity, inhibitor | 10 µM | remaining activity | 122%
CCC(=N\O)/C(C)=C/c1ccc(F)cc1 | cell-free assay, competition with immobilised ligand | 1 µM | remaining binding | 80%
O=c1c2ccccc2[nH]c(=S)n1CCN1CCC(=C(c2ccc(F)cc2)c2ccc(F)cc2)CC1 | enzyme activity, inhibitor | 0.5 µM | remaining activity | 99.4%
CC(=O)N1CCC(c2ccc(C(=O)NC3=NCCN3)cc2C(F)(F)F)CC1 | cell-free assay, competition with immobilised ligand | 1 µM | remaining binding | 100%
C=CC(=O)Nc1cc(Nc2nccc(Nc3cc(Cl)c(F)cc3C(C)(C)O)n2)c(OC)cc1N1CC[C@@H](N(C)C)C1 | enzyme activity, inhibitor | 1 µM | inhibition | 6%
